Measurements taken from ChEMBL document CHEMBL4680077, “Differentiation of skeletal osteogenic progenitor cells to osteoblasts with 3,4-diarylbenzopyran based amide derivatives: Novel osteogenic agents” (Eur J Med Chem, 2016).
The source made the active and inactive calls. The rule behind the calls is not given here.

Assays:
[1] = Acute toxicity in Swiss albino mouse assessed as morbidity at 5 to 1000 mg/kg, po measured after 7 days; format: organism-based; details: in vivo, 168 h, dose 5-1000 mg/kg, time 7 day
Method in brief: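 Acute oral toxicity per OECD guidelines 420, 423 and 425. Swiss albino mice received a single oral dose at 5, 50, 300 or 1000 mg kg1 body weight, with vehicle controls. Animals were watched for morbidity, mortality and observational changes over 7 days. Tail-vein blood was then taken for hematology and serum biochemistry. Organs were inspected at sacrifice. n = 6 per group.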

[2] = Acute toxicity in Swiss albino mouse assessed as absolute kidney weight at 1000 mg/kg, po measured after 7 days (reference value: 0.29 +/- 0.02 g); format: organism-based; details: in vivo, 168 h, time 7 day
[3] = Acute toxicity in Swiss albino mouse assessed as creatinine level at 300 mg/kg, po measured after 7 days (reference value: 0.97 +/- 0.07 mg/dL); format: organism-based; details: in vivo, 168 h, time 7 day
[4] = AUC (0 to infinity) in Sprague-Dawley rat at 1 mg/kg, iv measured upto 24 hrs by LC-MS/MS analysis; format: ADME, organism-based; design: route intravenous, dose 1 mg/kg, time <=24; details: in vivo
Method in brief: (§1)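 Female Sprague-Dawley rats (n = 4 per route), fasted overnight; 1 mg/kg oral (0.25% CMC) or i.v. tail-vein bolus (DMSO-PEG400-ethanol-water). Plasma was sampled to 24 h and assayed by LC-MS/MS (0.5-200 ng/mL). Non-compartmental AUC0-∞ = AUC0-t + Clast/kel; mean ± S.D.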

[5] = Acute toxicity in Swiss albino mouse assessed as absolute ovary weight at 5 mg/kg, po measured after 7 days (reference value: 0.04+/- 0.02 g); format: organism-based; details: in vivo, 168 h, time 7 day
[6] = Acute toxicity in Swiss albino mouse assessed as relative spleen weight at 1000 mg/kg, po measured after 7 days (reference value: 0.73 +/- 0.14 %); format: organism-based; details: in vivo, 168 h, time 7 day
[7] = Cmax in Sprague-Dawley rat at 1 mg/kg, po measured upto 24 hrs by LC-MS/MS analysis; format: ADME, organism-based; design: route oral, dose 1 mg/kg, time <=24; details: in vivo
Method in brief: (§2)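 Female Sprague-Dawley rats (n = 4), fasted overnight 12–14 h, dosed orally at 1 mg kg-1 as a 0.25% CMC suspension and fed 3 h post-dose. Retro-orbital blood was taken from 0.25 to 24 h. Plasma was hexane-extracted and assayed by LC-MS/MS. Cmax and Tmax were read from the data; other parameters came from non-compartmental analysis. Mean ± S.D.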

[8] = AUC (0 to 24 hrs) in Sprague-Dawley rat at 1 mg/kg, po measured upto 24 hrs by LC-MS/MS analysis; format: ADME, organism-based; design: route oral, dose 1 mg/kg, time <=24; details: in vivo
Method in brief: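 Female Sprague-Dawley rats (n = 4 per route), fasted overnight (12-14 h); 1 mg/kg orally in 0.25% CMC suspension, or an i.v. tail-vein bolus in DMSO-PEG400-ethanol-water (4:3:1:2). Retro-orbital blood was taken up to 24 h, and plasma was extracted with n-hexane (halofantrine IS). LC-MS/MS linear range 0.5-200 ng/mL. AUC0-24 was calculated by the linear trapezoidal rule, non-compartmental; mean ± S.D.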

[9] = Acute toxicity in Swiss albino mouse assessed as absolute spleen weight at 1000 mg/kg, po measured after 7 days (reference value: 0.17 +/- 0.03 g); format: organism-based; details: in vivo, 168 h, time 7 day
[10] = Acute toxicity in Swiss albino mouse assessed as monocyte count at 50 mg/kg, po measured after 7 days (reference value: 12.58 +/- 2.86 %); format: organism-based; details: in vivo, 168 h, time 7 day
[11] = Acute toxicity in Swiss albino mouse assessed as monocyte count at 1000 mg/kg, po measured after 7 days (reference value: 12.58 +/- 2.86 %); format: organism-based; details: in vivo, 168 h, time 7 day
[12] = Clearance in Sprague-Dawley rat at 1 mg/kg, iv measured upto 24 hrs by LC-MS/MS analysis; format: ADME, organism-based; details: in vivo
[13] = Acute toxicity in Swiss albino mouse assessed as absolute ovary weight at 300 mg/kg, po measured after 7 days (reference value: 0.04+/- 0.02 g); format: organism-based; details: in vivo, 168 h, time 7 day
Calvarial osteoblast = test: Induction of osteoblast differentiation in mouse calvarial osteoblast assessed as increase in OCN mRNA expression at 1 pM incubated for 48 hrs by qPCR analysis; format: functional, cell-based
Method in brief: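 Calvarial osteoblasts were treated at 1 pM for 24 and 48 h. Total RNA was extracted with TRIzol, and cDNA was made from 2 µg RNA. qPCR ran 40 cycles for BMP-2, RUNX-2, OCN and collagen type 1, with normalization to GAPDH. Mean ± SEM of three independent experiments.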

[14] = Acute toxicity in Swiss albino mouse assessed as relative heart weight at 5 mg/kg, po measured after 7 days (reference value: 0.51 +/- 0.02 %); format: organism-based; details: in vivo, 168 h, time 7 day
[15] = Acute toxicity in Swiss albino mouse assessed as absolute heart weight at 1000 mg/kg, po measured after 7 days (reference value: 0.12 g); format: organism-based; details: in vivo, 168 h, time 7 day
[16] = Acute toxicity in Swiss albino mouse assessed as body weight at 50 mg/kg, po observed on day 1 (reference value: 20.38 +/- 0.24 g); format: organism-based; details: in vivo, 24 h, time 1 day
[17] = Elimination rate constant in Sprague-Dawley rat at 1 mg/kg, po measured upto 24 hrs by LC-MS/MS analysis; format: ADME, organism-based; details: in vivo; method in brief: as §2
Mus musculus = test: In vivo osteogenic activity in ovariectomized BALB/c mouse assessed as decrease in serum OCN at 1 to 10 mg/kg, po via gavage administered for 30 days; format: functional, organism-based; details: dose 1-10 mg/kg, time 30.0 day
Method in brief: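 Eight-week-old female balb/c mice were ovariectomized and dosed once daily by oral gavage at 1 or 10 mg kg-1 in vehicle (gum acacia in water) for 30 days; sham and Ovx vehicle groups served as controls. Serum CTx and osteocalcin were assayed in duplicate. n = 10 per group; mean ± SEM.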

[18] = Acute toxicity in Swiss albino mouse assessed as lymphocyte count at 300 mg/kg, po measured after 7 days (reference value: 37.97 +/- 1.80 %); format: organism-based; details: in vivo, 168 h, time 7 day
[19] = Acute toxicity in Swiss albino mouse assessed as relative ovary weight at 300 mg/kg, po measured after 7 days (reference value: 0.07 +/- 0.02 %); format: organism-based; details: in vivo, 168 h, time 7 day
[20] = Acute toxicity in Swiss albino mouse assessed as lymphocyte count at 5 mg/kg, po measured after 7 days (reference value: 37.97 +/- 1.80 %); format: organism-based; details: in vivo, 168 h, time 7 day
[21] = AUC (0 to infinity) in Sprague-Dawley rat at 1 mg/kg, po measured upto 24 hrs by LC-MS/MS analysis; format: ADME, organism-based; design: route oral, dose 1 mg/kg, time <=24; details: in vivo; method in brief: as §1
[22] = Acute toxicity in Swiss albino mouse assessed as albumin level at 5 mg/kg, po measured after 7 days (reference value: 3.24 +/- 0.30 g/dL); format: organism-based; details: in vivo, 168 h, time 7 day
[23] = Acute toxicity in Swiss albino mouse assessed as tissue protein level at 1000 mg/kg, po measured after 7 days (reference value: 0.029 +/- 0.004 mg/ml); format: organism-based; details: in vivo, 168 h, time 7 day
[24] = Acute toxicity in Swiss albino mouse assessed as albumin level at 50 mg/kg, po measured after 7 days (reference value: 3.24 +/- 0.30 g/dL); format: organism-based; details: in vivo, 168 h, time 7 day
[25] = Acute toxicity in Swiss albino mouse assessed as malondialdehyde level at 5 mg/kg, po measured after 7 days (reference value: 0.14 +/- 0.01 nM/mg); format: organism-based; details: in vivo, 168 h, time 7 day
[26] = Acute toxicity in Swiss albino mouse assessed as relative uterus weight at 50 mg/kg, po measured after 7 days (reference value: 1.63 +/- 0.71 %); format: organism-based; details: in vivo, 168 h, time 7 day

## CCCCN(C)C(=O)CCCCOc1ccc([C@H]2c3ccc(OC)cc3OC(C)(C)[C@@H]2c2ccccc2)cc1
[1]
  Activity: Non-Toxic
[2]
  Activity: 0.29 g
[3]
  Activity: 0.97 mg/dL
[4]
  AUC(0-inf): 906 ng·h/mL
[5]
  Activity: 0.07 g
[6]
  Activity: 0.5%
[7]
  Cmax: 38.9 ng/mL
[8]
  AUC(0-t): 114 ng·h/mL
[9]
  Activity: 0.1 g
[10]
  Activity: 12.35%
[11]
  Activity: 12.27%
[12]
  clearance: 18.4 mL/min/kg
[13]
  Activity: 0.06 g
Calvarial osteoblast
  Activity: Active
[14]
  Activity: 0.48%
[15]
  Activity: 0.12 g
[16]
  Activity: 20.38 g
[17]
  k el at 24 h: 5.39e-05 s⁻¹
Mus musculus
  Activity: Active
[18]
  Activity: 42.9%
[19]
  Activity: 0.29%
[20]
  Activity: 39.08%
[21]
  AUC: 119.404 ng·h/mL
[22]
  Activity: 3.97 g/dL
[23]
  Activity: 0.032 mg/mL
[24]
  Activity: 2.77 g/dL
[25]
  Activity: 0.14 nM/mg
[26]
  Activity: 1.17%
